Variants at the floor of the assay were thinned out.
B1: tRNA (parent)
chain: GUUCCGUUGGCGUAAUGGUAACGCGUCUCCCUCCUAAGGAGAAGACUGCGGGUUCGAGUCCCGUACGGAACG

Variants of: B1
Assay: yeast fitness relative to wild type (ratio to wild type); higher = fitter; tRNA-Arg(CCU), competitive growth, 37 C, YPD
Procedure, shortened: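 Changes in genotype frequencies gave Darwinian fitness relative to wild type. Frequencies were read by 100-nucleotide paired-end sequencing of gene amplicons before and after pooled Saccharomyces cerevisiae strains, carrying tRNA-Arg(CCU) gene variants at the native locus, were competed in YPD at 37°C for 24 hours in six replicates. A genotype was kept only with ≥ 100 starting reads, and estimates < 0.5 were set to 0.5.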

First: GUUCCGUUGGCGUAAUGGUCACGCGUCUCCCUCCUAAGGAAAAGACUGCGGGUUCGAGUCCCGUACGGAACG
Second: GUUCCGUUGGCGUAAUGGUCACGCGUCUCCCUCCUAAGGAGAAGACUGAGGAUUCGAGUCUCGUACGGAACG
The yeast fitness of the first is higher: 0.779 for the first, ≤ 0.5 for the second.

First: GUUCCGUUGGCGUAAUGGUCACGCGUCUCCCUCCUAAGGAGAAGACUGCGGGUUUGAGUCCCGUACAGAACG
Second: GUUCCGUUGGCGUAAUGGUCACGCGUCUCCCUCAUAAGGAGAAGACUGCGGGUUCCAGUCCCGUACGGAACG
The yeast fitness of the first is higher: 0.53 for the first, ≤ 0.5 for the second.

Going from GUUCCGUUGGCGUAAUGGUCACGCGUCUCCCUCUUAAGGAGAAGACUGCGGAUUCGAGUCCCGUACGGAACG to GUUCCGUUGGCGUAAUGGUCACGCGUCUCCCUCCUAAGGAGAAGACUGCGGGUUCGAGUCCAGUACGCAACG, the yeast fitness falls from 0.574 to ≤ 0.5.

First: GUUCCGUUGGCGUAAUGGUCACGCGUCUCCCUCAUAAGGAGAAGACUGCGGGUUCGAGUCCCCUACGGAACG
Second: GUUCCGUUGGCGUAAUGGUCACGCGUCUCCCUCCUAAGGAGAAGACUGGGGGUUCGAGUCCCGUACAGAACG
The yeast fitness of the first is lower: ≤ 0.5 for the first, 0.59 for the second.

GUUCCGUUGGCGUAAUGGUCACGCGUCUCCCUCCUAAGGAGAAAACUGCGGGUUCGAGUACCGUACAGAACG and GUUCCGUUGGCGUAAUGGUCACGCGUCUCCCUCCUAAGGAGAACACUACGAGUUCGAGUCCCGUACGGAACG cannot be ordered by yeast fitness: ≤ 0.5 for the first, ≤ 0.5 for the second.

GUUCCGUUGGCGUAAUGGUCACGCCUCUCCCUCCUAAGGAGAACACUGCGGGUUCGAAUCCCGUACGCAACG and GUUCCGUUGGCGUAAUGGUCACGCGUCUCCCUCGUAAGGAGAAGACUGCGGGUUCGAGUCCCGUAUGGAACG cannot be ordered by yeast fitness: ≤ 0.5 for the first, ≤ 0.5 for the second.

Compared with GUUCCGUUGGCGUAAUGGUCACGCGUCUCCCUCUUAAGGAGAAGACUGCGGGUUCGAGUCCCGUACGGAACG, GUUCCGUUGGCGUAAUGGUCACGCGUCUCCCUCGUAAGGAGAAGACUGCGGGUUCGAGUCCCGUACGGAACG is lower in yeast fitness: 0.65 for the first, 0.527 for the second.

First: GUUCCGUUGGCGUAAUGGUCACGCGUCUCCCUCCUAAGGAGAAGACUGGGGGUUCGAGUCCCGUACGGAACG
Second: GUUCCGUUGGCGUAAUGGUCACGCGUCUCCCUCCUAAGGAGAAGACUGUGGGUUCGAGUCCCGUACGGAACG
The yeast fitness of the first is lower: 0.795 for the first, 1.03 for the second.

Going from GUUCCGUUGGCGUAAUGGUCACGCGUCUCCCUCCUAAGGAGAAGACUGCGGGUUUGAGUCCCGUAGGGAACG to GUUCCGUUGGCGUAAUGGUCACGCGUCUCCGUCCUGAGGAGAAGACUGCGGGUUCGAGUCCCGUACGGAACG, the yeast fitness rises from ≤ 0.5 to 0.764.

Compared with GUUCCGUUGGCGUAAUGGUCACGCGUCUCACUCCUAAGGAGAAGACUGCGGGUUAGAGUCCCGUACAGAACG, GUUCCGUUGGCGUAAUGGUCACGCGUCUCCCUCCUAAGGAGAAGAAUGGGGGUUCGAGUCCCGUACGGAACG is higher in yeast fitness: 0.534 for the first, 0.548 for the second.

GUUCCGUUGGCGUAAUGGUCACGCGUCUCCCUCAUAGGGAGAAGAAUGCGGGUUCGAGUCCCGUACGGACCG and GUUCCGUUGGCGUAAUGGUCACGCGUCUCCCUACUAAGAAGAAGACUGCGGGUUCGAGUCCCGUACGGAACG cannot be ordered by yeast fitness: ≤ 0.5 for the first, ≤ 0.5 for the second.

GUUCCGUUGGCGUAAUGGUCACGCGUCUUCCUCCUAAGGAGAAGACUGGGGGUUCGAGUCCCCUAGGGAACG and GUUCCGUUGGCGUAAUGGUCACGCGUCUCUCUCCUAAGGAGAAGACUGCGCGUUGGUGUCCCGUAUGGAACG cannot be ordered by yeast fitness: ≤ 0.5 for the first, ≤ 0.5 for the second.

First: GUUCCGUUGGCGUAAUGGUCACGCGUCUUCCUCCUAAGGAGAAGACUGCGGGUUCGAGUCCCGUAUGGAACG
Second: GUUCCGUUGGCGUAAUGGUCACGCGUCUCCCUCCUAAGGAGAAGACUGCGGGUUUGAGUCCCGUACGGAACG
The yeast fitness of the first is lower: 0.603 for the first, 0.612 for the second.

First: GUUCCGUUGGCGUAAUGGUCACGCGUCUUCCUCCUAAGGAGAAGACUGCGGGUUCGAGUCCCGUACGGAACG
Second: GUUCCGUUGGCGUAAUGGUCACGCGUCUCCCUCCUAAGGAGAAGAGUGCGGGUUCGAGUCCGGUACGGAACG
The yeast fitness of the first is higher: 0.715 for the first, 0.529 for the second.

First: GUUCCGUUGGCGUAAUGGUCACGCGUCUCCCUCCUAAGGAGAAAACUGCGGGUUCGAGUCCCGUACGGAACG
Second: GUUCCGUUGGCGUAAUGGUCACGCGUCUCCCUCUUAAGGAGAAGACUGCGGGUUCGAGUCCCGUAUGGAACG
The yeast fitness of the first is higher: 0.778 for the first, 0.543 for the second.

Going from GUUCCGUUGGCGUAAUGGUCACGCGUCUCCCUCCUAAGGAGAAGACUGCGGAUUCGAGUCCCGUACGAAACG to GUUCCGUUGGCGUAAUGGUCACGCGUCUCCCUCCUAAGGAGAAGAGUGCGGGUUCGAGUCCCGUACGGAACG, the yeast fitness rises from ≤ 0.5 to 1.02.

GUUCCGUUGGCGUAAUGGUCACGCGUCUCCCUCAUAAGGAGAAGACUGCGGGUUCGAGUCCUGUACGGAACG and GUUCCGUUGGCGUAAUGGUCACGCGUCUCGCUCCUAAGGAGAAGACUGCGGGUUCGAGUGCCGUACGGAACG cannot be ordered by yeast fitness: ≤ 0.5 for the first, ≤ 0.5 for the second.

First: GUUCCGUUGGCGUAAUGGUCACGCGUCUCCCUCCUAAGGAGAAGACUGCGGAUUCGAGUCCCGUACGGAACG
Second: GUUCCGUUGGCGUAAUGGUCACGCGUCUCCCUCCUAAGGAGAACACUGCGGGUUCGAGUCCCGUACGGAUCG
The yeast fitness of the first is higher: 0.705 for the first, 0.573 for the second.

In the case of GUUCCGUUGGCGUAAUGGUCACGCCUCUCCCUACUAAGGAGAAGACUGCGGGUUAGAGUCCCGUACGGAACG, the yeast fitness is reported as ≤ 0.5.

From the RNAGym collection of RNA variant scans (doi:10.1126/science.aae0568)
